Assay results of several laboratories.
Lines come from different studies, so protocols differ.
Cell line: HEK293
Effect on: cell growth or viability

SMILES	method	concentration	time	endpoint	result
C[C@@H](c1cc(Cl)cc(Cl)c1)N(C)c1ncc2c(N)nc(N)nc2n1	MTT		24 h	CC50	31.2 µM
CC(C)(O)c1coc(S(=O)(=O)NC(=O)Nc2c3c(cc4c2CCC4)CCC3)c1	MTT	10 µM	4 h	viability	95.2%
O=P(O)(O)c1cc2c(O)c(c1)Cc1cc(P(=O)(O)O)cc(c1O)Cc1cc(P(=O)(O)O)cc(c1O)Cc1cc(P(=O)(O)O)cc(c1O)Cc1cc(P(=O)(O)O)cc(c1O)Cc1cc(P(=O)(O)O)cc(c1O)Cc1cc(P(=O)(O)O)cc(c1O)Cc1cc(P(=O)(O)O)cc(c1O)C2	MTT		24 h	CC50	608 µM
CC/C(=C(\c1ccccc1)c1ccc(OCCN(C)C)cc1)c1ccccc1	resazurin		20 h	CC50	5.62 µM
CCn1cc(C(=O)NCCNCCO)c(=O)c2cc(OC)c(OCc3cc(F)cc(F)c3)cc21	resazurin		20 h	CC50	> 32 mg/L
Cc1ccc2oc(-c3cc(NC(=O)Cc4ccccc4)ccc3Cl)nc2c1	MTT		24 h	CC50	> 400 µM
Cc1c2ccncc2c(C)c2c1[nH]c1ccc(OCCN(C)C)cc12	MTS			IC50	3.16 µM
CO[C@H]1C[C@@H](C[C@H](C)[C@H]2CC(=O)[C@@H](C)/C=C(\C)[C@H](O)[C@H](OC)C(=O)[C@@H](C)C[C@@H](C)/C=C/C=C/C=C(\C)[C@H](OC)C[C@H]3CC[C@H](C)[C@](O)(O3)C(=O)C(=O)N3CCCC[C@@H]3C(=O)O2)CC[C@@H]1OCCO (racemic)	MTT		24 h	CC50	63.7 µM
CC1c2cc(c(O)cc2O)C(C)c2cc(c(O)cc2O)C(C)c2cc(c(O)cc2O)C(C)c2cc1c(O)cc2O (stereo not drawn)	ATP luminescence		24 h	CC50	21.2 µM
